MBD2 DNA inh = MBD2-methylated oligo binding inhibition; Q9UBB5; TR-FRET, MBD2 binding to methylated oligonucleotide; inhibition, % at 4.4 µM; 370,000 compounds, 0.31% hits; AID 686964; in the data active = inhibition above about 13%
DNMT1 block = DNMT1 (human) enzyme inhibition | DNMT1 molecular beacon, Hinp1I cleavage, fluorescence | inhibition (reported as % activation of signal), % at 10 µM | 360,000 compounds, 0.83% hits; in the data active = inhibition above about 50%
HCV NS3 hel inh = blocks Hepatitis C virus NS3 helicase unwinding | NS3 helicase DNA unwinding, Cy5 molecular beacon fluorescence | inhibition, % at 10.9 µM | 290,000 compounds, 0.56% hits;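 active = inhibition above the mean of all tested compounds plus 3 SD, set per campaign, cut at about 35% in these data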
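Material: hepatitis C virus NS3 helicase domain fragment enzyme; measured by: Cy5 fluorescence, 0 and 60 min reads; control set: DMSO and thioflavine S; incubation: 60 min unwinding reaction at 25 °C after ATP addition; read-out basis: % inhibition from 60/0 min fluorescence ratio, DMSO 0%, thioflavine S 100%; repeats: singlicate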
SUMO1-SIM PPI = SUMO1-SIM interaction modulation; P63165; SUMO1 binding to a labelled peptide, TR-FRET, 1 h; inhibition, % at 20 µM; 360,000 compounds, 0.33% hits; in the data active = inhibition above about 37%
UHRF1 MBD2 ctr = blocks human UHRF1 binding to methylated DNA; Q96T88; UHRF1 binding to methylated oligo, TR-FRET; inhibition, % at 4.4 µM; 370,000 compounds, 0.75% hits; AID 687016;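 also: UHRF1 SRA domain binding a hemimethylated CpG hairpin DNA probe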
Target sequence (Q96T88 whole entry, looked up, the tested form may be a part): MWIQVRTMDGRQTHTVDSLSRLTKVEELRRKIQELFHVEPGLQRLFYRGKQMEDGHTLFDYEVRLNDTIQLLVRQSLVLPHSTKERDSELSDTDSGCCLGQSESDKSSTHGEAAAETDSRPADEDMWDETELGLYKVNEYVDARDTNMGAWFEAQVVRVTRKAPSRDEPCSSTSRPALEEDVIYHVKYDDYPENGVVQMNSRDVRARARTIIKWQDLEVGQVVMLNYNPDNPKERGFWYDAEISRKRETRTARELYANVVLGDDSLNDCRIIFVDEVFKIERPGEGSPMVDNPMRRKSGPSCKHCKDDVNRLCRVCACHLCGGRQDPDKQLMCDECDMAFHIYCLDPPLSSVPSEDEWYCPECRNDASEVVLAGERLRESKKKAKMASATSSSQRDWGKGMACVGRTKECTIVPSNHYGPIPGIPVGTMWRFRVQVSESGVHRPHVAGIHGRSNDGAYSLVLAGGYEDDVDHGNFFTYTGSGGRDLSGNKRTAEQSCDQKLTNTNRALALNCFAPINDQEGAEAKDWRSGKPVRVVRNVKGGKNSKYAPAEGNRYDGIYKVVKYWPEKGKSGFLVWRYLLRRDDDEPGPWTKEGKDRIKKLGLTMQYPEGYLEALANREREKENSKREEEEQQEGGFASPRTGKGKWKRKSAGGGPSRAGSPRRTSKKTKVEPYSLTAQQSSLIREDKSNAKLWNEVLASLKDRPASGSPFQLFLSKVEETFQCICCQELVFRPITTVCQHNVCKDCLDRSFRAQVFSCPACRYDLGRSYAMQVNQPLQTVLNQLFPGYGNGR
DSG3 Ab inh = inhibitors of pemphigus antibody binding to human desmoglein-3; DSG3-coupled beads, scFv-anti-DSG3-GFP binding, flow cytometry; active compounds read low; binding (percent of control), % at 10 µM; 310,000 compounds, 0.48% hits; AID 588358;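 active = binding more than 3 SD below its plate's average and above zero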;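 also: hits lower antibody fragment binding to DSG3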
UHRF1 ctr MBD2 = inhibits human UHRF1 binding to methylated oligonucleotide, MBD2 counter-screen; shares compounds with MBD2 DNA inh; TR-FRET; inhibition, % at 4.4 µM; 1,000 compounds, 25% hits; AID 720530;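 also: UHRF1 SRA domain binding a labeled hemimethylated CpG hairpin DNA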
MBD2 DBD conf = MBD2-DBD methyl-DNA binding inhibition, TR-FRET confirmation; inhibition, % at 4.4 µM; shares compounds with MBD2 DNA inh; TR-FRET MBD2-DBD binding to methylated oligonucleotide; 1,000 compounds, 26% hits; in the data active = inhibition above about 14%
Numbers stand for hits. Rows were chosen to be rich in hits. Some 2.5% of all compounds tested hit in one or more screens of this group. Rule as the data show it, unless noted: active = inhibition above about 21%; inactive = the rest.

`O=C(CNC(=O)c1ccc(Br)o1)NCCc1ccc(F)cc1` gave MBD2 DNA inh inactive, DNMT1 block inactive, HCV NS3 hel inh inactive, SUMO1-SIM PPI inactive, UHRF1 MBD2 ctr inactive and DSG3 Ab inh inactive.
O=C1NC2(CCCCC2)OC12CCCCC2 was read as MBD2 DNA inh inactive, DNMT1 block inactive, SUMO1-SIM PPI inactive and UHRF1 MBD2 ctr inactive.
Screening Cc1cccc(C(=O)NC2CC3CCCC(C2)N3C(=O)Nc2ccccc2)c1 (stereo not drawn) returned MBD2 DNA inh inactive, DNMT1 block inactive, HCV NS3 hel inh inactive, SUMO1-SIM PPI inactive and UHRF1 MBD2 ctr inactive.
Screening COc1ccc(N2CC(C(=O)OCC(=O)Nc3cc(C)on3)CC2=O)cc1 (stereo not drawn) returned MBD2 DNA inh 20, DNMT1 block inactive, HCV NS3 hel inh inactive, SUMO1-SIM PPI inactive, UHRF1 MBD2 ctr 41, DSG3 Ab inh inactive, UHRF1 ctr MBD2 inactive and MBD2 DBD conf inactive.
For COc1cc(NC(=O)c2cc(C)on2)c(OC)cc1Cl the results were MBD2 DNA inh inactive and UHRF1 MBD2 ctr inactive.
For CN(Cc1ccccc1N1CCCC1)C(=O)c1cc2cc(Cl)ccc2o1 the results were MBD2 DNA inh 31, DNMT1 block inactive, SUMO1-SIM PPI inactive, UHRF1 MBD2 ctr inactive, DSG3 Ab inh inactive, UHRF1 ctr MBD2 inactive and MBD2 DBD conf inactive.
CC(C)(C)CC(=O)NC(=S)Nc1ccccc1C(F)(F)F was read as MBD2 DNA inh 16, DNMT1 block inactive, HCV NS3 hel inh inactive, SUMO1-SIM PPI inactive, UHRF1 MBD2 ctr 23, DSG3 Ab inh inactive, UHRF1 ctr MBD2 inactive and MBD2 DBD conf inactive.
CC1CN(Cc2c(O)ccc3c2oc(=O)c2ccccc23)CC(C)O1 (stereo not drawn) was read as MBD2 DNA inh 16, DNMT1 block inactive, HCV NS3 hel inh inactive, SUMO1-SIM PPI inactive, UHRF1 MBD2 ctr inactive, DSG3 Ab inh inactive, UHRF1 ctr MBD2 inactive and MBD2 DBD conf inactive.
For CC1(C)Cc2cccc(OCC(=O)N3CCN(c4ccccc4Cl)CC3)c2O1 the results were MBD2 DNA inh inactive, DNMT1 block inactive, SUMO1-SIM PPI inactive, UHRF1 MBD2 ctr inactive and DSG3 Ab inh inactive.
`O=C(/C=C/c1ccccc1)NCCS(=O)(=O)N1CCN(c2ccccc2)CC1` gave MBD2 DNA inh inactive, DNMT1 block inactive, SUMO1-SIM PPI inactive, UHRF1 MBD2 ctr inactive and DSG3 Ab inh inactive.
For CN(C)/C=C1\N=C(c2ccc(Cl)cc2Cl)OC1=O the results were MBD2 DNA inh 16, DNMT1 block inactive, HCV NS3 hel inh inactive, SUMO1-SIM PPI inactive, UHRF1 MBD2 ctr inactive, DSG3 Ab inh inactive, UHRF1 ctr MBD2 inactive and MBD2 DBD conf inactive.
CC1(C(=O)Nc2ccc3c(c2)OCCO3)CN(S(C)(=O)=O)CC(=O)N1Cc1cccc(C(F)(F)F)c1 (stereo not drawn) was read as MBD2 DNA inh inactive, SUMO1-SIM PPI inactive and UHRF1 MBD2 ctr inactive.
`O=C(COC(=O)c1ccc(O)cc1O)NC1CCCCCC1` gave MBD2 DNA inh 20, DNMT1 block inactive, SUMO1-SIM PPI inactive, UHRF1 MBD2 ctr inactive, DSG3 Ab inh inactive, UHRF1 ctr MBD2 inactive and MBD2 DBD conf inactive.
CCN(CCCNC(=O)CC(C(=O)N1CCc2ccccc21)n1ccnc1)c1ccccc1 (stereo not drawn) was read as MBD2 DNA inh inactive, DNMT1 block inactive, HCV NS3 hel inh inactive, SUMO1-SIM PPI inactive, UHRF1 MBD2 ctr inactive and DSG3 Ab inh inactive.
NC(CSCc1ccccc1)C(=O)Nc1ccc([N+](=O)[O-])cc1 (stereo not drawn) was read as DNMT1 block inactive and SUMO1-SIM PPI inactive.
`O=C(/C=C/c1cccc(Cl)c1)NNC(=O)c1ccncc1` gave MBD2 DNA inh 14, DNMT1 block inactive, SUMO1-SIM PPI inactive, UHRF1 MBD2 ctr inactive, UHRF1 ctr MBD2 inactive and MBD2 DBD conf inactive.
`COc1ccccc1NC(=O)Nc1ccc(CC#N)cc1` gave MBD2 DNA inh 60, DNMT1 block inactive, HCV NS3 hel inh inactive, SUMO1-SIM PPI inactive, UHRF1 MBD2 ctr inactive, UHRF1 ctr MBD2 inactive and MBD2 DBD conf inactive.
Screening OCCCc1ccc(O)c(O)c1 returned MBD2 DNA inh inactive, DNMT1 block inactive, HCV NS3 hel inh inactive, SUMO1-SIM PPI inactive, UHRF1 MBD2 ctr inactive and DSG3 Ab inh inactive.
Screening OCCCNCc1cccc2ccccc12 returned MBD2 DNA inh 15, DNMT1 block inactive, HCV NS3 hel inh inactive, SUMO1-SIM PPI inactive, UHRF1 MBD2 ctr inactive, DSG3 Ab inh inactive, UHRF1 ctr MBD2 inactive and MBD2 DBD conf 19.
Screening O=C(CN1C(=O)NC2(CCCCCC2)C1=O)Nc1ccc(Cl)cc1Cl returned MBD2 DNA inh inactive, DNMT1 block inactive, SUMO1-SIM PPI inactive and UHRF1 MBD2 ctr inactive.
COc1ccc(N(C)S(=O)(=O)c2cccc(C(=O)OCC(=O)N(C)c3ccccc3)c2)cc1 was read as MBD2 DNA inh 16, DNMT1 block inactive, SUMO1-SIM PPI inactive, UHRF1 MBD2 ctr inactive, DSG3 Ab inh inactive, UHRF1 ctr MBD2 inactive and MBD2 DBD conf inactive.
`CC(=O)Nc1ccccc1-c1ccc(C)o1` gave MBD2 DNA inh 19, DNMT1 block inactive, HCV NS3 hel inh inactive, SUMO1-SIM PPI inactive, UHRF1 MBD2 ctr inactive, DSG3 Ab inh inactive, UHRF1 ctr MBD2 inactive and MBD2 DBD conf inactive.
COc1ccc(OC)c2nc3c(C(=O)NCCN(C)C)cccc3nc12 was read as MBD2 DNA inh 53, DNMT1 block inactive, SUMO1-SIM PPI inactive, UHRF1 MBD2 ctr 56, DSG3 Ab inh inactive, UHRF1 ctr MBD2 71 and MBD2 DBD conf 63.
Screening Cc1ccc(-c2nnc(-c3ccccc3)o2)cc1 returned MBD2 DNA inh inactive, DNMT1 block inactive, HCV NS3 hel inh inactive, SUMO1-SIM PPI inactive, UHRF1 MBD2 ctr inactive and DSG3 Ab inh inactive.
O=c1[nH]c2cc3c(cc2cc1CN(CC1CCCO1)S(=O)(=O)c1ccc(Cl)cc1)OCCO3 (stereo not drawn) was read as MBD2 DNA inh inactive, DNMT1 block inactive, HCV NS3 hel inh inactive, SUMO1-SIM PPI inactive, UHRF1 MBD2 ctr inactive and DSG3 Ab inh inactive.
For Cc1ccc2nc(C(C)(C)C)c(Cc3ccccc3C(F)(F)F)n2c1 the results were MBD2 DNA inh 14.9, DNMT1 block inactive, SUMO1-SIM PPI inactive, UHRF1 MBD2 ctr 21.0, UHRF1 ctr MBD2 inactive and MBD2 DBD conf inactive.

Source: PubChem BioAssay (several laboratories)
